Results taken from ChEMBL document CHEMBL1165950, “Design and synthesis of new potent anticancer pyrazoles with high FLT3 kinase inhibitory selectivity” (Bioorg Med Chem, 2010).

Experiments:
Format in all cases: functional
NCI-H522 = assay: Cytotoxicity against human NCI-H522 cells assessed as cell growth at 0.01 uM after 48 hrs by sulforhodamine B assay; conditions: NCI-H522, 48 h, read-out: Activity
SK-OV-3 [1] = assay: Cytotoxicity against human SKOV3 cells assessed as cell growth at 1 uM after 48 hrs by sulforhodamine B assay; conditions: SK-OV-3, 48 h, read-out: Activity
T47D = assay: Cytotoxicity against human T47D cells assessed as cell growth at 0.001 uM after 48 hrs by sulforhodamine B assay; conditions: read-out: Activity
OVCAR-8 = assay: Cytotoxicity against human OVCAR8 cells assessed as cell growth at 0.001 uM after 48 hrs by sulforhodamine B assay; conditions: OVCAR-8, 48 h, read-out: Activity
UACC-62 [2] = assay: Cytotoxicity against human UACC62 cells assessed as cell growth at 0.01 uM after 48 hrs by sulforhodamine B assay; conditions: UACC-62, 48 h, read-out: Activity
OVCAR-4 = assay: Cytotoxicity against human OVCAR4 cells assessed as cell growth at 10 uM after 48 hrs by sulforhodamine B assay; conditions: OVCAR-4, 48 h, read-out: Activity
PC-3 = assay: Cytotoxicity against human PC3 cells assessed as cell growth at 10 uM; conditions: read-out: Activity
Summary of the method: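 NCI-60 screen: cells grown in RPMI 1640 with 5% FBS and 2 mM L-glutamine, plated at 5000–40,000 cells/well according to doubling time, and preincubated 24 h at 37 °C, 5% CO2. The single 10 µM dose (DMSO stock) was added, then incubated 48 h. Cells were TCA-fixed and stained with 0.4% SRB, read at 515 nm, and growth % calculated against time-zero and control plates.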

OVCAR-5 = assay: Cytotoxicity against human OVCAR5 cells assessed as cell growth at 10 uM after 48 hrs by sulforhodamine B assay; conditions: OVCAR-5, 48 h, read-out: Activity
SNB-19 = assay: Cytotoxicity against human SNB19 cells assessed as cell growth at 1 uM after 48 hrs by sulforhodamine B assay; conditions: SNB-19, 48 h, read-out: Activity
SF-268 = assay: Cytotoxicity against human SF268 cells assessed as cell growth at 10 uM after 48 hrs by sulforhodamine B assay; conditions: SF-268, 48 h, read-out: Activity
SNB-75 = assay: Cytotoxicity against human SNB75 cells assessed as cell growth at 0.001 uM after 48 hrs by sulforhodamine B assay; conditions: SNB-75, 48 h, read-out: Activity
HOP-92 = assay: Cytotoxicity against human HOP92 cells assessed as cell growth at 0.001 uM after 48 hrs by sulforhodamine B assay; conditions: HOP-92, 48 h, read-out: Activity
DU-145 [3] = assay: Cytotoxicity against human DU145 cells assessed as cell growth at 100 nM after 48 hrs by sulforhodamine B assay; conditions: DU-145, 48 h, read-out: Activity
HL-60(TB) = assay: Growth inhibition of human HL-60(TB) cells after 48 hrs by sulforhodamine B assay; conditions: HL-60, 48 h
Summary of the method: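 NCI 60-cell SRB screen. Cells in RPMI 1640 with 5% FBS and 2 mM L-glutamine are preincubated 24 h, then exposed to five concentrations (10-fold or 1/2-log dilutions from DMSO stock) for 48 h at 37 °C. Suspension cells are fixed with 80% TCA (final 16%), and A515 is read. IC50 is taken as the concentration where [(Ti−Tz)/(C−Tz)]×100 = 50, i.e. 50% reduction in net protein increase.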

M14 = assay: Cytotoxicity against human M14 cells assessed as cell growth at 0.01 uM after 48 hrs by sulforhodamine B assay; conditions: M14, 48 h, read-out: Activity
UACC-62 [4] = assay: Cytotoxicity against human UACC62 cells assessed as cell growth at 10 uM after 48 hrs by sulforhodamine B assay; conditions: UACC-62, 48 h, read-out: Activity
[5] = Cytotoxicity against human RPMI8266 cells assessed as cell growth at 1 uM after 48 hrs by sulforhodamine B assay; conditions: read-out: Activity
Malme-3M [6] = assay: Growth inhibition of human MALME-3M cells after 48 hrs by sulforhodamine B assay; conditions: for CC50: read-out: LC50 (the source's name)
Summary of the method: (§1)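 NCI 60-cell screen, five-dose mode. Cells grown in RPMI 1640 with 5% FBS and 2 mM L-glutamine and plated at 5000-40,000 cells/well according to doubling time. After 24 h preincubation, a Tz plate was TCA-fixed. Five concentrations (10-fold or 1/2 log dilutions) were applied for 48 h at 37 °C. SRB staining read at 515 nm. IC50 taken from [(Ti-Tz)/(C-Tz)]×100 = 50.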

Malme-3M [7] = assay: Cytotoxicity against human MALME-3M cells assessed as cell growth at 1 uM after 48 hrs by sulforhodamine B assay; conditions: read-out: Activity
CCRF-CEM = assay: Growth inhibition of human CCRF-CEM cells after 48 hrs by sulforhodamine B assay
Summary of the method: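 NCI five-dose SRB assay in RPMI 1640 with 5% FBS and 2 mM L-glutamine. Cells were preincubated 24 h, then exposed 48 h at 37 °C to five concentrations (10-fold or half-log serial dilutions from DMSO stocks). TCA fixation, SRB staining, and absorbance at 515 nm followed. IC50 was taken where [(Ti−Tz)/(C−Tz)]×100 = 50, with Tz as time-zero cell density.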

DU-145 [8] = assay: Cytotoxicity against human DU145 cells assessed as cell growth at 1 uM after 48 hrs by sulforhodamine B assay; conditions: DU-145, 48 h, read-out: Activity
MDA-MB-231 = assay: Cytotoxicity against human MDA-MB-231 cells assessed as cell growth at 0.01 uM after 48 hrs by sulforhodamine B assay; conditions: MDA-MB-231, 48 h, read-out: Activity
BT-549 = assay: Cytotoxicity against human BT549 cells assessed as cell growth at 0.001 uM after 48 hrs by sulforhodamine B assay; conditions: BT-549, 48 h, read-out: Activity
Summary of the method: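 NCI-60 five-dose screen. Cells were grown in RPMI 1640 with 5% FBS and 2 mM L-glutamine, plated at 5000–40,000 cells/well and preincubated for 24 h. Time-zero plates were TCA-fixed. DMSO-solubilized drug was added at five concentrations (10-fold or ½-log serial dilutions) for 48 h at 37 °C, 5% CO2. Cells were TCA-fixed, stained with 0.4% SRB and read at 515 nm. Percent growth used time-zero, control and test absorbances.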

SN12C = assay: Cytotoxicity against human SN12C cells assessed as cell growth at 0.01 uM after 48 hrs by sulforhodamine B assay; conditions: read-out: Activity
HCT-15 = assay: Cytotoxicity against human HCT15 cells assessed as cell growth at 0.01 uM after 48 hrs by sulforhodamine B assay; conditions: HCT-15, 48 h, read-out: Activity
SK-OV-3 [9] = assay: Cytotoxicity against human SKOV3 cells assessed as cell growth at 0.01 uM after 48 hrs by sulforhodamine B assay; conditions: SK-OV-3, 48 h, read-out: Activity
U-251 = assay: Growth inhibition of human U251 cells after 48 hrs by sulforhodamine B assay; conditions: U-251, 48 h; for CC50: read-out: LC50 (the source's name); summary of the method: as §1

Structure (SMILES)	growth at 0.01 µM (NCI-H522) [%]	growth at 1 µM (SK-OV-3 [1]) [%]	growth at 0.001 µM (T47D) [%]	growth at 0.001 µM (OVCAR-8) [%]	growth at 0.01 µM (UACC-62 [2]) [%]	growth at 10 µM (OVCAR-4) [%]	growth at 10 µM (PC-3) [%]	growth at 10 µM (OVCAR-5) [%]	growth at 1 µM (SNB-19) [%]	growth at 10 µM (SF-268) [%]	growth at 0.001 µM (SNB-75) [%]	growth at 0.001 µM (HOP-92) [%]	growth at 0.1 µM (DU-145 [3]) [%]	GI50 (HL-60(TB)) [µM]	LC50 (HL-60(TB)) [µM]	TGI (HL-60(TB)) [µM]	growth at 0.01 µM (M14) [%]	growth at 10 µM (UACC-62 [4]) [%]	growth at 1 µM [5] [%]	TGI (Malme-3M [6]) [µM]	other results
Cc1cc(O)cc(-c2nn(CC#N)cc2-c2ccnc(-c3ccc(N(C)C)cc3)c2)c1	84	-11	93	100	96	9	40.4	-18	28	-58	83	80	94	3.14	> 100	12.9	92	-80	15	39.2	GI50 (Malme-3M [6]): 4.56 µM; CC50 (Malme-3M [6]): > 100 µM; growth at 1 µM (Malme-3M [7]): 27%; GI50 (CCRF-CEM): 3.59 µM; LC50 (CCRF-CEM): > 100 µM; TGI (CCRF-CEM): > 100 µM; growth at 1 µM (DU-145 [8]): -7%; growth at 0.01 µM (MDA-MB-231): 98%; growth at 0.001 µM (BT-549): 96%; growth at 0.01 µM (SN12C): 90%; growth at 0.01 µM (HCT-15): 92%; growth at 0.01 µM (SK-OV-3 [9]): 98%; GI50 (U-251): 3.14 µM; TGI (U-251): 12.9 µM; CC50 (U-251): 61.3 µM
COc1cc(C)cc(-c2nn(CC#N)cc2-c2ccnc(-c3ccc(N(C)C)cc3)c2)c1	87	-24	102	97	86	15	31.6	15	19	-32	95	102	2	0.293	> 100	0.923	93	-8	1	> 100	CC50 (Malme-3M [6]): > 100 µM; growth at 1 µM (Malme-3M [7]): 61%; GI50 (CCRF-CEM): 0.454 µM; LC50 (CCRF-CEM): > 100 µM; TGI (CCRF-CEM): > 100 µM; growth at 1 µM (DU-145 [8]): -40%; growth at 0.01 µM (MDA-MB-231): 94%; growth at 0.001 µM (BT-549): 105%; growth at 0.01 µM (SN12C): 90%; growth at 0.01 µM (HCT-15): 92%; growth at 0.01 µM (SK-OV-3 [9]): 102%; GI50 (U-251): 0.415 µM; TGI (U-251): 5.86 µM; CC50 (U-251): > 100 µM
